Series [1] is described as follows: In vitro dissolution / drug release study. The series is classed as physicochemical. The note with it: 0.1 M phosphate buffer pH 6.8, 37±0.5 °C, dialysis bag, up to 12 h. In short, it runs like this:
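Free test compound, its cyclodextrin complex and the complex-loaded chitosan nanoparticles were placed in dialysis bags presoaked overnight. Medium was 100 mL of 0.1 M phosphate buffer, pH 6.8, at 37±0.5 °C. Samples were 0.45 µm filtered and assayed by UV at 388 nm.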

The next series relates to α-glucosidase enzyme. Kind of series: Alpha-glucosidase enzyme inhibition activity. It is filed as biochemical. The conditions noted are these: concentration not given. In short, it runs like this: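 Enzyme was 0.02 U/μL α-glucosidase in 0.2 M sodium phosphate buffer, pH 6.8. Enzyme and buffer were preincubated 20 min with test compound in DMSO at 1000, 500, 250, 125 or 62.5 μg/mL. 0.02 M PNPG substrate was added for a further 30 min. The reaction was stopped with 0.2 M Na2CO3. Released p-nitrophenol was read at 405 nm and % inhibition calculated by formula.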

Series [2] in a line: In vivo pharmacokinetic study, single oral dose, EPL in rabbit plasma by HPLC. Details: species or system rabbits (Oryctolagus cuniculus). In short, it runs like this:
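Non-pregnant adult rabbits (2.5±0.1 kg) in three groups of six got a single oral dose of free compound, complex or nanoparticles. Jugular blood went into EDTA at set times, was spun 12,000 rpm 30 min, and plasma stored −70 °C. Perchloric acid precipitation preceded C18 HPLC (acetonitrile:KH2PO4 60:40, pH 4.0; 388 nm; plasma calibration 0.02–10 μg/mL). Non-compartmental log-linear trapezoidal analysis gave parameters; mean±SD.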

The structures appear in SMILES notation.

For `CC(/C=C1\SC(=S)N(CC(=O)O)C1=O)=C\c1ccccc1` [EPL, Epalrestat], the “cumulative drug release (%)” value in series [1] is 20–25%. The “potency against α-glucosidase enzyme inhibition” value in the series with α-glucosidase enzyme is “greater than 70%”. Besides, in series [2] (plasma, po), the Cmax – broadly, the peak of the concentration-time curve – worked out at 4.75 ± 3.64 µg/mL. Also, in series [2] (plasma, po, AUC0-α, single oral dose, mean±SD), the AUC (commonly concentration integrated over time) came out at 192 ± 165 µg·h/mL. Also, in series [2] (single oral dose, mean±SD), the AUC0-α worked out at 191.5 ± 164.63 µg·h/mL, the MRT is reported as 47.22±3.88 H and the “T1/2 (elimination half-life)” value came to 4 H.

The values above are taken from PMC8721161 (International Journal of Nanomedicine, 2021).
